Data on 10 compounds can be found in ChEMBL document CHEMBL1133462, “Discovery of novel and potent retinoic acid receptor alpha agonists: syntheses and evaluation of benzofuranyl-pyrrole and benzothiophenyl-pyrrole derivatives” (2000).

The structures appear in SMILES notation.

The target in assay [1] is T1, Retinoic acid receptor beta (Homo sapiens) (UniProt P10826).
T1 sequence (whole entry): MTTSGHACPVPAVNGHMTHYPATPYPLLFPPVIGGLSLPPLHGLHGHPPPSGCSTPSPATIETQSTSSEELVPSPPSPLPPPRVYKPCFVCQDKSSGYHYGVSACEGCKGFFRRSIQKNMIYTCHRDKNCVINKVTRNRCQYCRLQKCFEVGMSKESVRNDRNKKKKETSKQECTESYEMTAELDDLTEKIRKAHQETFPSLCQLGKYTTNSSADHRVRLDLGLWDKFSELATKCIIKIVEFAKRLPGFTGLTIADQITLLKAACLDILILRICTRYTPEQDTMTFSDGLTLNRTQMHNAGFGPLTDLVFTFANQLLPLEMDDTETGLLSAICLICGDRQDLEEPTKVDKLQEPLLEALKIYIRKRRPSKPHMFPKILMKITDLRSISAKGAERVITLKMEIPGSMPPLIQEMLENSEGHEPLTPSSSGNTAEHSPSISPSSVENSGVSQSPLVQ
As to the kind of experiment: Relative transcriptional activation in COS cells expressing Retinoic acid receptor beta compared to ATRA. It counts as functional, cell-based. Put shortly: (§1)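 COS-1 cells were lipofected with receptor and reporter vectors. After 4 h the medium was changed to DMEM/10% FBS for a further 20 h, then cells were reseeded at 3 × 10⁴/well. After 6 h, compounds were added in log dilutions from 3.0 × 10^-6 to 1.0 × 10^-10 M, in duplicate, for 48 h. Supernatant PLAP activity was measured. EC30 (concentration giving 30% of maximal response) was normalized to ATRA EC30. Values averaged from at least two experiments.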

The target in assay [2] is T2, Retinoic acid receptor alpha (Homo sapiens) (UniProt P10276).
T2 sequence (whole entry): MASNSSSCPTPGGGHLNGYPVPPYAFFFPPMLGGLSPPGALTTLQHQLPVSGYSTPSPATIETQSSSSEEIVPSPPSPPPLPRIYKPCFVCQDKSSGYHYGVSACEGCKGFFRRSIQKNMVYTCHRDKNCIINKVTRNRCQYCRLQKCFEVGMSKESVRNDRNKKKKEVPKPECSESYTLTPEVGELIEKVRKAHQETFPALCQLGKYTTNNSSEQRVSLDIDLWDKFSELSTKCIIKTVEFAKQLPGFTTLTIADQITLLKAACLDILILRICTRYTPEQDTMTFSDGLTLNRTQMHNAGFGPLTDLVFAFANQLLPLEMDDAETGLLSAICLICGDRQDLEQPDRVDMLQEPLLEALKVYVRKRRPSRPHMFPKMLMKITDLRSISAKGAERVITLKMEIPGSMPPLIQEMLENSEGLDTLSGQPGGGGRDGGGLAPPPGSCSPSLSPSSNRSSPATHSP
Kind of assay: Relative transcriptional activation in COS cells expressing Retinoic acid receptor alpha compared to ATRA. It counts as functional, cell-based. In outline: as §1

Assay [3] addresses T2, Retinoic acid receptor alpha (Homo sapiens). As to the kind of experiment: Inhibition of [3H]-ATRA binding to Retinoic acid receptor alpha (RAR-alpha). In outline: (§2)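 Competitive binding of [³H]ATRA to individual RAR subtypes. Each IC50 was divided by the ATRA IC50 to give a relative IC50. Reported as mean ± SEM, averaged from at least two experiments.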
Assay [4] concerns the target T3, Retinoic acid receptor gamma (Homo sapiens) (UniProt P13631).
T3 sequence (whole entry): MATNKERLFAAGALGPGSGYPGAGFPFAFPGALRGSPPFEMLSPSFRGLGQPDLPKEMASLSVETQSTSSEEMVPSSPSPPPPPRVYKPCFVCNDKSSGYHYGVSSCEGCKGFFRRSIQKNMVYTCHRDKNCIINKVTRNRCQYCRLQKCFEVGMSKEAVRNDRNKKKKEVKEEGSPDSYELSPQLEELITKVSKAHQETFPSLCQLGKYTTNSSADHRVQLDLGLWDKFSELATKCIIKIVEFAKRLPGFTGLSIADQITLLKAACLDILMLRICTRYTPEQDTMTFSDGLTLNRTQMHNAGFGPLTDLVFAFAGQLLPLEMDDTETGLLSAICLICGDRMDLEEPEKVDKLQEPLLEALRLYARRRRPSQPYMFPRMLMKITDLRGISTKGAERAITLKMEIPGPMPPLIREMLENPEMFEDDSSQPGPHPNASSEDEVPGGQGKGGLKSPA
Kind of assay: Relative transcriptional activation in COS cells expressing Retinoic acid receptor gamma compared to ATRA. The assay is classed as functional, cell-based. Put shortly: as §1

Assay [5] can be described thus: Inhibition of LPS-induced mouse B-lymphocyte proliferation (Mean of IC50/ATRA IC50). The assay is classed as functional. Put shortly:
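BALB/c splenocytes at 1.2 × 10⁵ cells/well in RPMI-1640 with 50 µM 2-mercaptoethanol, 10% FBS and 5 µg/mL E. coli LPS. Compounds were tested in log dilutions from 1.0 × 10^-6 to 1.0 × 10^-12 M final, in triplicate, for 3 days at 37 °C and 5% CO₂. IC50 was fitted by nonlinear regression and divided by the ATRA IC50. Reported as mean ± SEM of triplicates.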

Assay [6] concerns the target T1, Retinoic acid receptor beta (Homo sapiens). Kind of assay: Inhibition of [3H]ATRA binding to Retinoic acid receptor beta (RAR-beta). Put shortly: as §2

On to `COc1ccc(C)c2oc(-c3ccc(-c4ccc(C(=O)O)cc4)[nH]3)cc12`, for which the Relative EC30 worked out at 730 nM in assay [1], 6 nM in assay [2] and 3700 nM in assay [4]. Besides, the Relative IC50 was found to be 15 nM in assay [3] and 4.7 in assay [5].

As to `O=C(O)c1ccc(-c2ccc(-c3cc4c(Cl)ccc(Cl)c4o3)[nH]2)cc1`, the Relative EC30 in assay [1] worked out at 110 nM; in assay [2] it was 0.7 nM; in assay [4], 820 nM. The Relative IC50 in assay [3] is 1.5 nM; in assay [6] it was 690 nM; in assay [5], 1.3.

`Cc1cc(C)c2oc(-c3ccc(-c4ccc(C(=O)O)cc4)[nH]3)cc2c1`: the figures for the Relative EC30 in assay [1], in assay [2] and in assay [4] were 380 nM, 1 nM and 890 nM, respectively. Moreover, the figures for the Relative IC50 in assay [3] and in assay [5] were 16 nM and 1.2, respectively.

Turning to `O=C(O)c1ccc(-c2ccc(-c3cc4c(C(F)(F)F)ccc(F)c4o3)[nH]2)cc1`, the Relative EC30 in assay [1] was found to be 8.5 nM; in assay [2], 0.29 nM; in assay [4] it was 110 nM. Also, the figures for the Relative IC50 in assay [3], in assay [6] and in assay [5] were 1.9 nM, 500 nM and 0.37, respectively.

As for `Cc1ccc2cc(-c3ccc(-c4ccc(C(=O)O)cc4)[nH]3)oc2c1C`, the Relative EC30 was 160 nM in assay [1], 3.1 nM in assay [2] and 2000 nM in assay [4]. The results for the Relative IC50 in assay [3] and in assay [5] were 12 nM and 2.4, respectively.

As to `Cc1cc(C)c2oc(-c3ccc(-c4ccc(C(=O)O)cc4)[nH]3)cc2c1C`, the Relative EC30 in assay [1] was 200 nM; in assay [2], 2 nM; in assay [4], 480 nM. Also, the Relative IC50 in assay [3] is 9.4 nM; in assay [5] it was 2.2.

`Cc1ccc(C)c2sc(-c3ccc(-c4ccc(C(=O)O)cc4)[nH]3)cc12`: the results for the Relative EC30 in assay [1], in assay [2] and in assay [4] were 130 nM, 1.3 nM and 840 nM, respectively. In addition, the Relative IC50 is 6.1 nM in assay [3] and 0.75 in assay [5].

Regarding `Cc1cc(C)c2sc(-c3ccc(-c4ccc(C(=O)O)cc4)[nH]3)cc2c1`, the Relative EC30 amounted to 1300 nM in assay [1], 2.4 nM in assay [2] and 2900 nM in assay [4]. Also, the Relative IC50 came to 62 nM in assay [3] and 3.6 in assay [5].

On to `Cc1cccc2cc(-c3ccc(-c4ccc(C(=O)O)cc4)[nH]3)oc12`, for which the figures for the Relative EC30 in assay [1], in assay [2] and in assay [4] were 92 nM, 0.8 nM and 1000 nM, respectively. The Relative IC50 in assay [3] amounted to 1.6 nM; in assay [5] it was 0.98.

Consider `Cc1ccc(C)c2oc(-c3ccc(-c4ccc(C(=O)O)cc4)[nH]3)cc12`, for which the Relative EC30 in assay [1] came out at 25 nM; in assay [2], 0.37 nM; in assay [4], 240 nM. For the same compound, the results for the Relative IC50 in assay [3], in assay [6] and in assay [5] were 1.4 nM, 490 nM and 0.76, respectively.
